In ChEMBL document CHEMBL4513216, “Probing the Open Global Health Chemical Diversity Library for Multistage-Active Starting Points for Next-Generation Antimalarials” (ACS Infect Dis, 2020):

Test: Toxicity liver stage against HepG2, at 10uM
Assay type: cell-based
Set-up: test concentration 10 uM, cell line HepG2-A16-CD81EGFP
Conditions: human, HepG2-A16-CD81EGFP cells; read-out: INHIBITION
In short: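 Uninfected HepG2-A16-CD81EGFP cells, 3 × 10^3 per well, 1536-well, plated on prespotted compound at 10 μM final, parasite-free screening media added to match infected plates; puromycin 10 μM positive, DMSO 0.5% negative; run in parallel with 48 h PbLuc assay at 37 °C, 5% CO2; viability by CellTiter-Glo luminescence, normalized to controls.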

Row | Structure (SMILES) | cytotoxicity at 10 µM [%]
1 | N#Cc1cccnc1N1CCN(C(=O)c2cccs2)CC1 | 10.4
2 | O=C(N1CCCCC1)N1CCN(CC(O)c2ccc(F)cc2)CC1 (configuration not stated) | -8.85
3 | Cc1cc(C)c2cc(C(=O)N3CCN(Cc4ccco4)CC3)[nH]c2c1 | -51.4
4 | Cc1ccc(CN2C[C@H]3CN(C(=O)c4ccno4)CCN3C2=O)cc1 | -2.07
5 | OC[C@@H]1CN2CCN(c3ccccn3)C[C@@H]2[C@H]1c1ccccc1 | -2.41
6 | CNC(=O)[C@@H]1[C@H]2CN(Cc3ccoc3)CCN2C[C@H]1c1ccccc1 | 4.06
7 | CC(C)(C)OC(=O)N1CC(=O)N(CCc2ccccc2)CC(O)C1 (configuration not stated) | -12.9
8 | CC(C)C1SCC(=O)Nc2c1cnn2-c1ccc(F)cc1 (configuration not stated) | 1.23
9 | Cn1cnc2cc(CCC(=O)Nc3n[nH]c(C4CCCO4)n3)ccc21 (configuration not stated) | -0.863
10 | COc1ccc(NC(=O)Cn2nc(C)c(C(C)=O)c2C)cc1 | -3.66
11 | CCOc1nn(CC)cc1-c1nnc(SCc2cccnc2)n1CC | -0.244
12 | COc1ccc(C(=O)NCc2ccco2)nn1 | -2.14
13 | CCNC(=O)c1cc2n(n1)CCCO2 | 1.25
14 | O=C(NCC(O)c1ccoc1)Nc1c(F)cccc1F (configuration not stated) | -5.86
15 | CC(=O)N1CC2(CCN(C(=O)c3cccc4[nH]ccc34)CC2)C1 | -138
16 | CS(=O)(=O)N1CC(c2nc[nH]n2)c2cc(C(=O)NC3CC3)ccc21 (configuration not stated) | -158
17 | COCCO[C@H]1CCN(Cc2cnn(C)c2)[C@H]1Cc1cccnc1 | 0.793
18 | O=C(Cn1cc(C(=O)O)ccc1=O)Nc1cc(F)ccc1F | 0.687
19 | CC(C)n1ncc2c1NC(=O)CC2c1ccccc1Cl (configuration not stated) | 33.5
20 | Cn1c(=O)[nH]c(=O)n2c(CC(=O)Nc3c(Cl)cccc3Cl)cnc12 | 8.52
21 | O=C(Cc1c(F)cccc1F)N1CCN(CC(=O)N2CCCC2)CC1 | 4.57
22 | CCc1c(C)nc2n(c1=O)CC(C(=O)Nc1nc3c(s1)CCCC3)CS2 (configuration not stated) | 2.17
23 | COCCN(Cc1ccoc1)C(=O)c1cccnc1SC | 12.4

Row | Structure (SMILES) | cytotoxicity at 10 µM [%]
24 | O=C(Cn1cc(C(=O)O)ccc1=O)Nc1ccc(Cl)cc1F | -6.94
25 | CCS(=O)(=O)N1CCC2(CC(=O)N(c3cccc(C)c3)C2)C1 (configuration not stated) | -7.79
26 | CCn1ncc(Nc2[nH]cnc3nc(C)nc2-3)c1C | 3.26
27 | CCc1noc(C2CCCCN2C(=O)c2cccs2)n1 (configuration not stated) | 6.5
28 | CCn1ncc(NC(=O)CCn2ncc3c(Cl)cccc32)c1C | 7.74
29 | CSc1ncnc(NCc2ccco2)c1C#N | 0.0868
30 | CNC(=O)C1CN(C(=O)c2cccnc2)CCN(S(C)(=O)=O)C1 (configuration not stated) | 1.45
31 | Cn1cc(-c2ccc(C3CCCCN3Cc3cccnc3)cn2)cn1 (configuration not stated) | 11.6
32 | CN(C)Cc1cnc(CC2CCN(CCc3ccccc3)CC2)cn1 | -6.07
33 | CN1CCCCC1CC(=O)Nc1ccc2ncn(C)c2c1 (configuration not stated) | 4.18
34 | O=S(=O)(Nc1ccc(N2CCOCC2)cn1)c1ccc(F)cc1 | -6.64
35 | Cc1ccc2nc(CN(Cc3ccc(C#N)cc3)C(C)C)cc(=O)n2c1 | 21.1
36 | Cc1sc(NC(=O)CN(C)CCOc2cccc(F)c2)c(C)c1C | 4.21
37 | CNC(=O)Cc1ccc(NC(=O)NC2(c3cccc(F)c3)CC2)cc1 | 5.74
38 | NC(=O)CSCC(=O)NC1(c2cccc(Br)c2)CC1 | -13.9
39 | CNC(=O)COc1c(F)cc(Br)cc1C(C)=O | 1.44
40 | COCCN(Cc1ccccn1)C(=O)Nc1cccnc1-n1cccn1 | 1.06
41 | CCc1noc(C)c1C(=O)N1CCN(c2nc(C)cc(OC)n2)CC1 | -13.8
42 | Cn1cc(CNC(=O)c2cc3c(s2)CCCCC3)cn1 | -12
43 | Cc1cc(C)c(CNC(=O)N2CCC(N3CCCC3)CC2)c(=O)[nH]1 | -3.52
44 | CCN1CC(C(=O)NC(C)(C)C)CC1=O (configuration not stated) | -2.91
45 | Cc1cccc(N(CCC(N)=O)C(=O)c2cc(-n3cccn3)ccn2)c1 | -1.5
46 | CC(C)(C)c1cc(NC(=O)CN2CCCC2Cn2cncn2)on1 (configuration not stated) | 5.91

Row | Structure (SMILES) | cytotoxicity at 10 µM [%]
47 | Cc1ccc(C(=O)N2CCCCC2CNC(N)=O)s1 (configuration not stated) | -0.519
48 | CC(C)c1cccc(NC(=O)N2CC(N(C)C)C2)c1 | 9.12
49 | COCCC(Cc1cccc(Br)c1)C(=O)O (configuration not stated) | 9.21
50 | Cc1cc(C(C)NC(=O)CCN2C(=O)c3ccccc3C2=O)c(C)o1 (configuration not stated) | -7.82
51 | CSCCC(NC(=O)c1ccco1)C(=O)N(C)Cc1ccsc1 (configuration not stated) | -0.0681
52 | CCN(C(=O)CCc1ccccc1)C1CC(=O)NC1=O (configuration not stated) | -7.32
53 | CCOc1cc(NC(=O)NCCn2cnnc2CC)ccc1C | -7.37
54 | Cc1ccc2nc(NCCCN3CCCCCC3=O)n(C)c(=O)c2c1 | 7.04
55 | Cc1ccc(C)c(CN(C)Cc2nnc3ccccn23)c1 | -10.5
56 | CC(=O)NC1CCN(c2ccc(C#N)cc2C(F)(F)F)CC1 | 0.536
57 | Cc1csc(C2(NCC(O)COC(C)C)CCCC2)n1 (configuration not stated) | 4.53
58 | CNC(=O)C1CCCCN1C(=O)C1CCN(S(C)(=O)=O)CC1 (configuration not stated) | 6.03
59 | CCN(CC)CC(=O)NCCc1csc(N2CCCC2)n1 | 8.55
60 | c1cc(CNCc2ccnc(N3CCOCC3)c2)c2c(c1)OCCO2 | -4.66
61 | CN(CC1CCCCO1)C(=O)c1ccnc(OC2CCC2)c1 (configuration not stated) | -7.63
62 | CC(C)c1nc(C(=O)N2CCOCC2CC(=O)c2ccco2)c[nH]1 (configuration not stated) | 0.769
63 | Cc1cnc(CNC(=O)[C@@]23CCO[C@@H]2CCN(c2ncccn2)C3)cn1 | -100
64 | C[C@@H]1CN(C(=O)c2cccn2C)C[C@]12CCN(c1ccsc1)C2=O | -83.8
65 | Cc1noc(-c2ccc(N3CCN(Cc4nccn4C)CC3)nc2)n1 | 3.19
66 | COc1ccc(CN(C)C2CCN(C(=O)C(C)C)CC2)c2cccnc12 | 12.5
67 | CN(Cc1ccccc1)c1ncccc1CNC(=O)c1ccnn1C | -1.37
68 | CC(C)N(Cc1ccc(C(F)(F)F)nc1)Cc1cnn(C)c1 | 1.36
69 | CCc1nc(CNC(=O)c2ccc(C(C)N3CCCCC3)o2)cc(=O)[nH]1 (configuration not stated) | -13.6

Row | Structure (SMILES) | cytotoxicity at 10 µM [%]
70 | COc1ncc(-c2ccc(C(N)=O)cc2)c(OC)n1 | -5.9
71 | CN(C)Cc1ccc(C2CCCCN2C(=O)c2ncccc2O)cc1 (configuration not stated) | -6.59
72 | CSCc1nc(CNC(=O)C2CCCN(C(=O)N(C)C)C2)cs1 (configuration not stated) | -3.99
73 | CC(C)N1CCC(C(=O)N2CCC(C(O)c3nccn3C)CC2)CC1 (configuration not stated) | -2.7
74 | CCOc1cc(Cl)c(CN2CCC3(CCCNC3=O)C2)cc1OC (configuration not stated) | 10.6
75 | O=C1O[C@@H]2CN(c3cnccn3)C[C@@H]2N1CCCc1ccc(F)cc1 | -3.94
76 | O=C(Cn1ccnc1)N(CCO)CCSc1ccc(Cl)cc1 | 4.38
77 | CCC1(CO)CCN(C(=O)c2cc(COc3ccccc3F)[nH]n2)CC1 | 4.45
78 | O=C(NCCN1CCCCC1)c1cccc(Cl)c1Cl | 6.04
79 | CC(=O)N(C)C1CCN(c2ncc3c(n2)CCN3c2ccccc2)C1 (configuration not stated) | -9.62
80 | COCC1CCN(C(=O)c2cccc(S(=O)(=O)NC3CCCC3)c2)C1 (configuration not stated) | 10.8
81 | COc1cc(C)c(CN2CCC3(CC2)C(C(=O)O)CC(=O)N3C)cc1C (configuration not stated) | -8.58
82 | COCC(=O)N1CCC(c2cc(C(F)(F)F)n3ccnc3n2)CC1 | 1.44
83 | CC(=O)NCCNC(=O)CN1CCOC(Cn2cccn2)C1 (configuration not stated) | -7.6
84 | N#Cc1ccc(CN2CCCC2Cn2cccn2)cc1 (configuration not stated) | -2.96
85 | COc1ccc(C(O)CNC(=O)NCc2nc(C)cs2)cc1 (configuration not stated) | -3.54
86 | CCc1nc(C2CCCN(C(=O)c3cccnc3O)C2)no1 (configuration not stated) | -3.54
87 | Cc1cc(CN2CCCC2Cn2cccn2)no1 (configuration not stated) | -4.36
88 | N#Cc1cn(C2CC2)c(=O)n(CC(O)c2ccc(Cl)cc2)c1=O (configuration not stated) | -5.78
89 | Cc1cc(C)c(CNC(=O)N2CCN(c3ccccn3)CC2)c(=O)[nH]1 | -9.95
90 | COc1c(CNCc2ccnc(N(C)C)c2)c(C(C)C)nn1C | -6.3
91 | Cn1cc(C2CCCN2C(=O)CCCc2cccs2)cn1 (configuration not stated) | -2.12
92 | Cn1cnnc1C1CCN(C(=O)c2cc3c(s2)CCC3)CC1 | -10

Row | Structure (SMILES) | cytotoxicity at 10 µM [%]
93 | CC(=O)c1cccc(OCC(=O)NS(=O)(=O)c2ccc(Br)s2)c1 | -19.4
94 | Cc1cc(CN(C)C(=O)c2ccc(N(C)C)nc2)no1 | -5.4
95 | COc1ccccc1N1CCN(C(=O)NC(C)c2nncn2C)CC1 (configuration not stated) | -4.23
96 | Cc1cnn(CC2CCCN2Cc2noc(C)n2)c1 (configuration not stated) | 0.742
97 | CCc1ccc(NS(=O)(=O)c2cc3c(c(C(=O)O)c2)OCCO3)cc1 | -13.9
98 | Cn1ccnc1COc1ccc(CO)cc1 | -5.05
99 | Cn1ccnc1CN1CCN(CC(O)c2ccc(F)c(F)c2)CC1 (configuration not stated) | -12.9
100 | CCn1ccnc1CNCC1CCCN1c1cc(NC)ncn1 (configuration not stated) | 3.37
101 | OC(CNCCn1cccn1)c1ccc(F)c(F)c1 (configuration not stated) | 2.05
102 | CC(OCC1CC1)C(=O)N1CCCN(Cc2nccn2C)CC1 (configuration not stated) | 2.48
103 | c1ccc(Cn2ccnc2CN2CCOC(Cn3cccn3)C2)cc1 (configuration not stated) | -3.78
104 | COc1ccccc1CC1CCCN(CCC#N)C1 (configuration not stated) | 1.73
105 | COc1ccccc1C(=O)N1CCNCC1C(N)=O (configuration not stated) | 1.96
106 | Cn1cc(CN2CCC(F)(F)C3(CCN(c4ncccn4)C3)C2)cn1 (configuration not stated) | -0.58
107 | Cn1nc(C#N)c2c1CN(C(=O)c1cccnc1)CCC2 | 2.22
108 | O=C(c1cccnc1)N1Cc2nccn2CC(COc2cccnc2)C1 (configuration not stated) | 4.01
109 | COCC1CN(Cc2ccc(F)cc2)Cc2nn(C)cc21 (configuration not stated) | -81.4
110 | CCS(=O)(=O)N1Cc2ncn(CC3CC3)c2C(COCC2CC2)C1 (configuration not stated) | 0.822
111 | CC(C)CS(=O)(=O)N1C[C@@H]2C[C@H](C(=O)NCc3ccccc3)[C@H](C1)O2 | 8.24
112 | O=c1[nH]c2cn(-c3ccc(F)cc3)c(=O)n2n1Cc1cccc(Cl)c1 | 6.59
